Experiments:
Motilin receptor [1] = molecular target: T1, Motilin receptor (Homo sapiens, UniProt O43193); experiment: Agonist activity at human recombinant motilin receptor expressed in CHO cells assessed as increase in intracellular calcium by FLIPR assay; assay type: functional, cell-based
In short: (§1)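 CHO-K1 cells stably transfected with human motilin receptor, grown in DMEM/HamF-12 with 10% FBS, 2 mM GlutaMAX, 1 mg/mL Geneticin; seeded 10 000 cells/well, 24 h. Loaded with Fluo 4 (2.5 µM) in Tyrodes with probenecid, 1 h at 37.5 °C. Compound top final 12 µM, 1-in-4 dilutions; fluorescence read over 1 min; max change over baseline, four-parameter logistic fit; intrinsic activity = curve maximum relative to motilin maximum.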

Motilin receptor [2] = molecular target: T1, Motilin receptor; experiment: Intrinsic activity at human recombinant motilin receptor expressed in CHO cells relative to motilin; assay type: cell-based; in short: as §1
Cytochrome P450 3A4 [3] = molecular target: T2, Cytochrome P450 3A4 (Homo sapiens, UniProt P08684); experiment: Inhibition of human CYP3A4 expressed in Escherichia coli using diethoxyfluorescein substrate assessed as decrease in enzyme activity by time dependent inhibition assay; assay type: ADME; design: unit not given here
Cytochrome P450 3A4 [4] = molecular target: T2, Cytochrome P450 3A4; experiment: Inhibition of human CYP3A4 expressed in Escherichia coli using 7BQ substrate by time dependent inhibition assay; assay type: ADME
Cytochrome P450 3A4 [5] = molecular target: T2, Cytochrome P450 3A4; experiment: Inhibition of human CYP3A4 expressed in Escherichia coli using diethoxyfluorescein substrate by time dependent inhibition assay; assay type: ADME
[6] = Aqueous solubility of the compound; assay type: physicochemical; settings: aqueous medium

T2 sequence (P08684 whole entry): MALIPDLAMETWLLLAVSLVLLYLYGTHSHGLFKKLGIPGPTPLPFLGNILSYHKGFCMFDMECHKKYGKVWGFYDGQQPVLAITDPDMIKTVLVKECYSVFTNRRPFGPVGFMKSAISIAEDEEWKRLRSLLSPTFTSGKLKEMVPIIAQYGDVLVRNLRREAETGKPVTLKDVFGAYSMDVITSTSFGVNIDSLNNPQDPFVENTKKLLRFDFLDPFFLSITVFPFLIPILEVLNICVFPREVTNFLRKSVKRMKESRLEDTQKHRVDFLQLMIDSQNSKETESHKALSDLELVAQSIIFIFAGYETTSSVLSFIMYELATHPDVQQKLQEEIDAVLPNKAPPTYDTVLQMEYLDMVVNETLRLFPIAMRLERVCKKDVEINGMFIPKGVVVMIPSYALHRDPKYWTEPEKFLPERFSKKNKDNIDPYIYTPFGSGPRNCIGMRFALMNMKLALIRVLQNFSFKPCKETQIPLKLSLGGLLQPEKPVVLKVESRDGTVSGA
T1 sequence (O43193 whole entry): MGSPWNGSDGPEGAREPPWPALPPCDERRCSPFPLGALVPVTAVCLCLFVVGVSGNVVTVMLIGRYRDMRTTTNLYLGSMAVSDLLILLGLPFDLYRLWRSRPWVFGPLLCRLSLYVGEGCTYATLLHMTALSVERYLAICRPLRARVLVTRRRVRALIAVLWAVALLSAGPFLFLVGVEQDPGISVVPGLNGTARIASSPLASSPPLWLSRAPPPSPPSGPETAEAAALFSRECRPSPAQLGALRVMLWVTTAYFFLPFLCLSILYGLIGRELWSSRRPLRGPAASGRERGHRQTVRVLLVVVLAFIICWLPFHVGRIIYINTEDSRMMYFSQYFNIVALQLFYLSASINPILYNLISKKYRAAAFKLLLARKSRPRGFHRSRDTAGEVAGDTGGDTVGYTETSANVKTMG

| Structure (SMILES) | EC50 (Motilin receptor [1]) [nM] | Intrinsic activity (Motilin receptor [2]) | Activity (Cytochrome P450 3A4 [3]) | IC50 (Cytochrome P450 3A4 [4]) [nM] | IC50 (Cytochrome P450 3A4 [5]) [nM] | solubility [6] [µg/mL] |
| --- | --- | --- | --- | --- | --- | --- |
| C[C@H]1CN(Cc2ccc(CC(=O)N3CCC(Nc4ccc(F)cc4)CC3)cc2)CCN1 | 10 | 0.8 |  |  |  |  |
| C[C@@H]1CN(Cc2ccc(CCC(=O)N3CCC(Nc4ccc(F)cc4)CC3)cc2)C[C@H](C)N1 | 50.1 | 0.9 |  |  |  |  |
| C[C@@H]1CN(Cc2ccc(CC(=O)N3CCC(Nc4cccc(F)c4)CC3)cc2)CCN1 | 20 | 0.7 |  |  |  |  |
| CC[C@H](C)[C@H](NC(=O)[C@@H]1CCCN1C(=O)[C@@H](NC(=O)[C@@H](N)Cc1ccccc1)C(C)C)C(=O)N[C@@H](Cc1ccccc1)C(=O)N[C@H](C(=O)N[C@@H](Cc1ccc(O)cc1)C(=O)NCC(=O)N[C@@H](CCC(=O)O)C(=O)N[C@@H](CC(C)C)C(=O)N[C@@H](CCC(N)=O)C(=O)N[C@@H](CCCNC(=N)N)C(=O)N[C@@H](CCSC)C(=O)N[C@@H](CCC(N)=O)C(=O)N[C@@H](CCC(=O)O)C(=O)N[C@@H](CCCCN)C(=O)N[C@@H](CCC(=O)O)C(=O)N[C@@H](CCCNC(=N)N)C(=O)N[C@@H](CC(N)=O)C(=O)N[C@@H](CCCCN)C(=O)NCC(=O)N[C@@H](CCC(N)=O)C(=O)O)[C@@H](C)O | 0.0398 | 1 |  |  |  |  |
| C[C@@H]1CN(Cc2ccc(CC(=O)N3CCC(Nc4ccc(F)cc4)CC3)cc2)C[C@H](C)N1 | 39.8 | 0.9 | 2.7 | 59000 | 41000 |  |
| C[C@H]1CN(Cc2ccc(CCC(=O)N3CCC(Nc4cccc(F)c4)CC3)cc2)CCN1 | 25.1 | 1 | 3.2 | 18000 | 10000 |  |
| C[C@H]1CN(Cc2ccc(CC(=O)N3CCC(Nc4cccc(F)c4)CC3)cc2)CCN1.Cl |  |  |  |  |  | > 1 |
| CC(C(=O)N1CCC(Nc2ccc(F)cc2)CC1)c1ccc(CN2C[C@@H](C)N[C@@H](C)C2)cc1 (some centres undefined) | 31.6 | 1.1 | 7.6 |  | 8700 |  |
| C[C@@H]1CN(Cc2ccc(-c3cccnc3C(=O)N3CCC(Nc4ccc(F)cc4)CC3)cc2)C[C@H](C)N1.Cl |  |  |  |  |  | ≥ 1 |

Reference: ChEMBL document CHEMBL1140927, “Discovery of N-(3-fluorophenyl)-1-[(4-([(3S)-3-methyl-1-piperazinyl]methyl)phenyl)acetyl]-4-piperidinamine (GSK962040), the first small molecule motilin receptor agonist clinical candidate” (J Med Chem, 2009)
